This is an account of results in ChEMBL document CHEMBL4673403, “Development of a Hematopoietic Prostaglandin D Synthase-Degradation Inducer” (ACS Med Chem Lett, 2021).

A short description of data set [1]: Protac activity at CRBN/AKR1B1 in human KU812 cells assessed as reduction in AKR1B1 protein level up to 1000 nM measured after 24 hrs by Western blot analysis. The settings on record: KU812 cell line, dose nM <=1000, time 24.0 hrs. A general note: Immunoblotting shows a protein as a band on a membrane.
Data set [2] deals with T1, Protein cereblon/Hematopoietic prostaglandin D synthase (Homo sapiens) (UniProt O60760+Q96SW2). The experiment in a line: Protac activity at CRBN/HPGDS in human KU812 cells assessed as induction of HPGDS degradation at 10 to 100 nM incubated for 24 hrs followed by compound washout and further incubated for 6 hrs in compound-free medium by Western blot analysis. The settings on record: KU812 cell line, dose 10-100 nM. It counts as cell-based. In a few lines: (§1)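 KU812 cells incubated with compounds 24 h, washed four times, then held 6 h in compound-free medium. Western blot H-PGDS/β-actin normalized to vehicle as 100; means ± SD, n = 3; two-tailed t test.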

Data set [3] concerns the target T2, Hematopoietic prostaglandin D synthase (Homo sapiens, UniProt O60760). The experiment in a line: Inhibition of HPGDS in human KU812 cells assessed as reduction in PGD2 level at 10 to 100 nM incubated for 24 hrs followed by A23187 treatment and measured after 30 mins and subsequent compound washout then further incubated for 6 hrs in compound-free medium by ELISA. To be noted: KU812 cell line, dose 10-100 nM, time 1470.0 min. Type of data set: cell-based. In a few lines: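 KU812 cells exposed to compounds 24 h, washed four times, kept 6 h compound-free, then stimulated with 5 μM A23187 for 30 min; medium PGD2 measured. Means ± SD, n = 3; two-tailed t test.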
(In general: An ELISA detects its analyte on a solid surface through an enzyme-linked reagent.)

For data set [4], the target named is T1, Protein cereblon/Hematopoietic prostaglandin D synthase (Homo sapiens). The experiment in a line: Protac activity at CRBN/HPGDS in human KU812 cells assessed as induction of HPGDS degradation at 100 nM measured after 6 hrs in presence of ubiquitin-activating enzyme inhibitor MLN7243 by Western blot analysis. Type of data set: cell-based. To be noted: KU812 cell line. The method, boiled down: (§2)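 KU812 cells given 100 nM degrader with or without 10 μM MG132 or 10 μM MLN7243 for 6 h. Western blot H-PGDS/β-actin normalized to vehicle as 100; means ± SD, n = 3.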

A short description of data set [5]: Solubility of the compound. It counts as physicochemical.
Data set [6] has as its target T1, Protein cereblon/Hematopoietic prostaglandin D synthase (Homo sapiens). The experiment in a line: Protac activity at CRBN/HPGDS in human MEG01s cells assessed as reduction in HPGDS protein level up to 1000 nM measured after 6 hrs by Western blot analysis. Type of data set: cell-based. The settings on record: dose nM <=1000, time 6.0 hrs.
For data set [7] the target is unchanged. The experiment in a line: Protac activity at CRBN/HPGDS in human KU812 cells assessed as reduction in HPGDS protein level at >=10 nM measured after 6 to 24 hrs by Western blot analysis. It counts as cell-based. The settings on record: KU812 cell line, dose nM >=10, time 6-24 hrs. In a few lines: (§3)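 KU812 cells exposed to graded concentrations for 3, 6 or 24 h. Western blot; H-PGDS/β-actin ratio normalized to vehicle control as 100; means ± SD, n = 3.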

For data set [8], the system named is Protein cereblon/Prostaglandin E synthase (Homo sapiens). The experiment in a line: Protac activity at CRBN/MPGES-1 in human KU812 cells assessed as reduction in MPGES-1 protein level up to 1000 nM measured after 24 hrs by Western blot analysis. To be noted: KU812 cell line, dose nM <=1000, time 24.0 hrs.
Data set [9] concerns the target T1, Protein cereblon/Hematopoietic prostaglandin D synthase (Homo sapiens). The experiment in a line: Protac activity at CRBN/HPGDS in human KU812 cells assessed as reduction in HPGDS protein level at 100 to 1000 nM measured after 3 hrs by Western blot analysis. Type of data set: cell-based. The settings on record: KU812 cell line, dose 100-1000 nM. The method, boiled down:
as §3

The target is the same in data set [10]. The experiment in a line: Protac activity at CRBN/HPGDS in human KU812 cells assessed as induction of HPGDS degradation at 1 uM measured after 6 hrs by Western blot analysis. Type of data set: cell-based. The settings on record: KU812 cell line. In a few lines: (§4)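 KU812 cells incubated 6 h with 1 μM degrader or with the ligand mixture (TFC-007 plus pomalidomide, 1 μM each). Western blot H-PGDS/β-actin normalized to vehicle as 100; means ± SD, n = 3; two-tailed t test.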

Data set [11] has the same target. The experiment in a line: Competitive binding affinity to HPGDS in human KU812 cells assessed as induction of CRBN-mediated degradation of HPGDS at 100 nM after 6 hrs in presence of excess pomalidomide by Western blot analysis. It counts as cell-based. The settings on record: KU812 cell line. The method, boiled down:
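KU812 cells given 100 nM degrader and/or 10 μM pomalidomide for 6 h. Western blot H-PGDS/β-actin normalized to vehicle as 100; means ± SD, n = 3.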

In data set [12] the target is Protein cereblon/G2/mitotic-specific cyclin-B1 (Homo sapiens) (UniProt P14635+Q96SW2). The experiment in a line: Protac activity at CRBN/Cyclin B1 in human KU812 cells assessed as decrease in cyclin B1 protein level by measuring protein turnover at 100 nM measured within 6 hrs in presence of protein synthesis inhibitor cycloheximide by Western blot analysis. It counts as cell-based. The settings on record: KU812 cell line. The method, boiled down:
(§5)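 KU812 cells given 10 μg/mL cycloheximide with or without 100 nM degrader for the indicated periods. H-PGDS/β-actin and cyclin B1/β-actin ratios by Western blot, normalized to time 0 control as 100; means ± SD, n = 3.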

Data set [13] deals with T2, Hematopoietic prostaglandin D synthase. The experiment in a line: Binding affinity to recombinant human HPGDS expressed in Escherichia coli BL21 (DE3) measured after 1 hr by fluorescence polarization assay. In a few lines: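 Competitive binding to H-PGDS read by fluorescence polarization with a fluorescence probe.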
In general terms: Polarisation of emitted light reports the rotation of a fluorescent probe.

Data set [14] has as its target T1, Protein cereblon/Hematopoietic prostaglandin D synthase (Homo sapiens). The experiment in a line: Protac activity at CRBN/HPGDS in human KU812 cells assessed as reduction in HPGDS protein level at >=10 nM measured after 3 hrs by Western blot analysis. It counts as cell-based. To be noted: KU812 cell line, dose nM >=10, time 3.0 hrs. The method, boiled down:
as §3

Data set [15] concerns the target T2, Hematopoietic prostaglandin D synthase. The experiment in a line: Inhibition of HPGDS in human KU812 cells assessed as reduction in PGD2 level at 10 to 100 nM incubated for 24 hrs followed by A23187 treatment and measured after 30 mins by ELISA. It counts as cell-based. The settings on record: KU812 cell line, dose 10-100 nM, time 1470.0 min. In a few lines: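 After 24 h compound exposure, KU812 cells stimulated with 5 μM A23187 for 30 min with compound still present; PGD2 measured in medium. Means ± SD, n = 3; two-tailed t test.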

The target is the same in data set [16]. The experiment in a line: Inhibition of recombinant human HPGDS expressed in Escherichia coli BL21 (DE3) measured after 3 mins by spectrophotometric analysis.
Data set [17] has as its target T1, Protein cereblon/Hematopoietic prostaglandin D synthase (Homo sapiens). The experiment in a line: Protac activity at CRBN/HPGDS in human KU812 cells assessed as decrease in HPGDS protein level by measuring protein turnover at 100 nM measured within 6 hrs in presence of protein synthesis inhibitor cycloheximide by Western blot analysis. Type of data set: cell-based. The settings on record: KU812 cell line. The method, boiled down:
as §5

Another data set concerns KU812. The experiment in a line: Effect on HPGDS mRNA expression in human KU812 cells up to 1000 nM measured after 6 hrs by SYBR green based qRT-PCR analysis. Type of data set: functional, cell-based. To be noted: dose nM <=1000, time 6.0 hrs. In a few lines: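 KU812 cells treated with the indicated concentrations for 6 h. H-PGDS mRNA expressed relative to vehicle, set to 1; means ± SD, n = 3; two-tailed Student's t test versus vehicle.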

In data set [18] the target is T1, Protein cereblon/Hematopoietic prostaglandin D synthase (Homo sapiens). The experiment in a line: Protac activity at CRBN/HPGDS in human KU812 cells assessed as induction of HPGDS degradation at 100 nM measured after 6 hrs in presence of proteasome inhibitor MG132 by Western blot analysis. It counts as cell-based. To be noted: KU812 cell line. The method, boiled down:
as §2

Data set [19] has as its target T2, Hematopoietic prostaglandin D synthase. The experiment in a line: Induction of HPGDS degradation in human KU812 cells at 1 uM measured after 6 hrs in presence of pomalidomide by Western blot analysis. It counts as cell-based. To be noted: KU812 cell line. The method, boiled down:
as §4

Data set [20] addresses T1, Protein cereblon/Hematopoietic prostaglandin D synthase (Homo sapiens). The experiment in a line: Induction of CRBN-mediated HPGDS degradation in human KU812 cells at 10 to 100 nM incubated for 24 hrs followed by compound washout and further incubated for 6 hrs in compound-free medium by Western blot analysis. It counts as cell-based. The settings on record: KU812 cell line, dose 10-100 nM. The method, boiled down: as §1

The target of data set [21] is T2, Hematopoietic prostaglandin D synthase. The experiment in a line: Inhibition of recombinant human HPGDS using [14C]-PGH2 as substrate preincubated for 1 min in presence of MgCl2 followed by substrate addition and measured after 45 mins by radioactive imaging analysis.
The target is the same in data set [22]. The experiment in a line: Induction of HPGDS degradation in human KU812 cells at 1 uM measured after 6 hrs in presence of TFC-007 by Western blot analysis. Type of data set: cell-based. The settings on record: KU812 cell line. The method, boiled down: as §4
The target in data set [23] is Baculoviral IAP repeat-containing protein 2/Hematopoietic prostaglandin D synthase (Homo sapiens) (UniProt Q13490+O60760). The experiment in a line: SNIPER activity at IAP1/HPGDS in human KU812 cells assessed as reduction in HPGDS protein level up to 1000 nM measured after 6 hrs by Western blot analysis. Type of data set: cell-based. The settings on record: KU812 cell line, dose nM <=1000, time 6.0 hrs.

Data set [24] addresses T2, Hematopoietic prostaglandin D synthase. The experiment in a line: Inhibition of recombinant human HPGDS.

Calls of active or inactive are those of the source. The rule behind the calls is not given here.

By IC50 is commonly meant the concentration at which inhibition is half-maximal. Turning to `O=C1CCC(N2C(=O)c3cccc(NCCOCCOCCOCCOCCOCCC(=O)N4CCN(C(=O)C5CCN(c6ccc(NC(=O)c7cnc(Oc8ccccc8)nc7)cc6)CC5)CC4)c3C2=O)C(=O)N1` (stereo not given), the result (in data set [1]; in data set [4]; in data set [8]; in data set [11]; in data set [12]; in the data set with KU812) was inactive. The result in [18] was inactive. The result in [2], in data set [6], in [7], in [9], in data set [10] and in [14] was Active. In addition, in data set [17], the outcome was Active. Also, the inhibition entry in data set [3] and in [15] was “Active” in each case. Besides, the solubility result in [5] is “Soluble”. Also, the IC50 in data set [13] was 320 nM; in data set [16], 266 nM.

As for `O=C(Nc1ccc(N2CCC(C(=O)N3CCOCC3)CC2)cc1)c1cnc(Oc2ccccc2)nc1`, the outcome in data set [19] and in [20] was inactive. Moreover, in data set [3], the inhibition entry is “inactive”. For the same compound, the values for the half-maximal inhibitory concentration (IC50) in [21], in [13] and in [16] were 71 nM, 320 nM and 71 nM, respectively. Moreover, the inhibition entry in data set [15] is “Active”.

As for `Nc1cccc2c1C(=O)N(C1CCC(=O)NC1=O)C2=O` (stereo not given), the outcome in data set [22] was inactive.

In the case of `CN[C@@H](C)C(=O)N[C@H](C(=O)N1CCC[C@H]1c1nc(C(=O)c2cccc(OCCOCCOCC(=O)N3CCN(C(=O)C4CCN(c5ccc(NC(=O)c6cnc(Oc7ccccc7)nc6)cc5)CC4)CC3)c2)cs1)C1CCCCC1`, in data set [23], the outcome was inactive.

For `CN1C(=O)CCC(N2C(=O)c3cccc(NCCOCCOCCOCCOCCOCCC(=O)N4CCN(C(=O)C5CCN(c6ccc(NC(=O)c7cnc(Oc8ccccc8)nc7)cc6)CC5)CC4)c3C2=O)C1=O` (stereo not given), the outcome in [2] was inactive. Besides, the inhibition entry in data set [3] was “inactive”. The solubility result in data set [5] is given as “Soluble”. Also, the IC50 in data set [13] and in [16] was 320 nM in each case. The inhibition result in data set [15] was “Active”.

For the compound `CON(C)C(=O)c1[nH]c(C)c(-c2nc3cc(C(=O)c4ccccc4)ccc3[nH]2)c1C`, the half-maximal inhibitory concentration (IC50) in data set [24] is 23 nM.
